FN deposit inh – inhibitors of fibronectin matrix deposition, primary screen, AH1F cells, Alexa488-fibronectin fluorescence, plate reader; inhibition, % at 12.6 µM; AID 743247, 2014; hit rate 0.086% among 350,000; AH1F fibroblasts, overnight;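 active means mean inhibition across replicates of 30% or more, regardless of how many single replicates reach that level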;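 further: positive control wells lacked labelled fibronectin entirely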
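Assay system: AH1F fibroblasts / Quantity: 10000 cells per well / Medium: DMEM plus 2% serum, read in PBS / Reagent: labelled fibronectin 24 nM / Dosing: single dose, pinned / Times: 1 h cell attachment, overnight exposure to compound and label / Signal: fluorescence, ex 485 nm, em 525 nm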
PGC1a acetyl inh – inhibitors of PGC1a acetylation signal, primary screen, cell-based, U2OS, AlphaScreen, inhibitor mode; AlphaScreen anti-acetyl-lysine; with virally co-expressed GCN5 acetyltransferase; inhibition, % at 15.6 µM; hit rate 0.17% among 350,000; AID 651687, 2012;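 active means every replicate shows inhibition of at least 40%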;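 further: 0% = neutral control wells and 100% = positive control wells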
SIRT5 inh – SIRT5 desuccinylase inhibitors, primary screen, biochemical, fluorescence imaging, single point, set 5; NAD-dependent protein deacylase sirtuin-5, mitochondrial (Homo sapiens), Q9NXA8; Purified SirT5, succinyl-peptide AMC, trypsin-coupled fluorescence; inhibition, % at 15 µM; hit rate 1.1% among 330,000; in the data active means inhibition above about 15%
FGF22 binding – binders of human FGF22 protein, primary screen, FGF22 synaptogenesis inhibitor project, biophysical, thermal shift, single point | Fibroblast growth factor 22 (Homo sapiens), Q9HCT0 | recombinant FGF22 thermal shift, SYPRO orange fluorescence; percent of sucrose octasulfate shift, DMSO zero | activity (Tm shift, normalised), % at 9.99 µM | hit rate 1.5% among 340,000;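 active means mean Tm shift, scaled 0 neutral to 100 positive control, at about 1.3% or above, every replicate too, limit read from the data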
Target sequence (Q9HCT0 whole entry, looked up): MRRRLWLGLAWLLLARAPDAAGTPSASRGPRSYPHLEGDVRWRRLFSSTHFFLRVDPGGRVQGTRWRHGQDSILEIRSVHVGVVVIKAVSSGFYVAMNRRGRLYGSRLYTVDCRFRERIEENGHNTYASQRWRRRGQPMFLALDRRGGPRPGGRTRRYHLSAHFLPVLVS
ERAP1 HTS inh – human ERAP1 aminopeptidase inhibitors, primary screen, biochemical, single point, plate reader; Endoplasmic reticulum aminopeptidase 1 (Homo sapiens), Q9NZ08; recombinant ERAP1, Leu-AMC fluorescence, 60 min; inhibition, % at 10.7 µM; hit rate 0.15% among 340,000; AID 652197, 2013;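 active means mean replicate inhibition of at least 30%, or all replicates individually reaching that 30% level; inactive means mean below 30% and not every replicate reaching it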;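 further: 0% = neutral control wells and 100% = L-leucinethiol positive control wells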
Starred values were filed as active, the others as inactive; . = no result given. Most compounds without a hit are left out; they make up all but 2.2% or so of the library.

SMILES	FN deposit inh	PGC1a acetyl inh	SIRT5 inh	FGF22 binding	ERAP1 HTS inh
CCC(=O)NCCCNc1nc2c(C)cccc2cc1C#N	1	-1	-1	43*	3
COc1ccc2c3c([nH]c2c1)[C@@H](CO)N(C(=O)C1CC1)CC31CN(C(=O)c2ccncc2)C1	.	.	1	0	6
C[C@H](CO)N1C[C@H](C)[C@H](CN(C)S(=O)(=O)c2cn(C)cn2)Oc2cc(C3=CCCCC3)ccc2S1(=O)=O	.	-5	-3	-1	0
CC(C)NC(=O)N1CCCCN2[C@H](CO)[C@H](c3ccc(C#CC4CC4)cc3)[C@H]2C1	.	0	-1	0	1
COc1ccccc1NC(=O)Nc1ccc(Cc2ccncc2)cc1	-3	0	-1	43*	0
CCC(=O)N(C)C[C@H]1Oc2ncc(C#CCc3ccccc3)cc2C(=O)N([C@H](C)CO)C[C@@H]1C	.	-11	-9	0	1
CCC(=O)Nc1ccc2c(c1)C(=O)N(C)C[C@H](OC)[C@H](C)CN(C(=O)CN(C)C)[C@H](C)CO2	-18	23	.	.	.
CC1C(=O)N2CCCc3cc(S(=O)(=O)NCCc4ccccc4)cc1c32 (stereo not given)	6	-1	72*	0	-1
Cc1ccc(Cl)cc1NC(=O)CCC(=O)O	-2	.	-7	0	45*
Cc1ccc(C)c(NC(=O)c2cc[n+](C)cc2)c1	0	.	-5	0	87*
O=C(CCCOc1ccccc1)Nc1ccc(S(=O)(=O)N2CCOCC2)cc1	.	-6	.	.	.
C[C@H](NC(=O)[C@@H]1N[C@@H]2c3ccc(-c4ccc(C(=O)N(C)C)cc4)c(=O)n3C[C@@H]2[C@H]1CO)c1ccccc1	.	-3	-48	0	3
Cc1cc(C)n(-c2nnc(C)n2/N=C/c2ccccc2F)n1	0	5	.	.	.
COc1ccc(NC(=O)Nc2ccc3c(c2)[C@H]2C[C@@H](CC(=O)N4CCc5ccccc5C4)O[C@@H](CO)[C@H]2O3)cc1	12	3	-3	0	0
C=C(C)C(=O)N1CC2(CC(c3cccc(NC(=O)CCCCC)c3)=NO2)C[C@H]1C(N)=O (stereo not given in full)	-8	.	23*	0	-2
C/C(Cc1ccccc1)=N\NC(=O)c1ccc(F)cc1	4	2	0	0	0
COc1ccc(CN(C)C[C@@H]2OCCCC[C@@H](C)Oc3ccc(NC(=O)NC(C)C)cc3C(=O)N([C@@H](C)CO)C[C@@H]2C)cc1	.	3	-1	0	-1
CS(=O)(=O)c1cccc(-c2csc(N3CCC(C(N)=O)CC3)n2)c1	18	.	1	43*	5
CO[C@H]1CN(C)C(=O)c2cc(NC(=O)NC(C)C)ccc2OC[C@@H](C)N(C(=O)CC2CC2)C[C@@H]1C	-1	3	20*	0	0
O=C(NC(Cc1c[nH]c2ccccc12)C(=O)O)c1ccccc1 (stereo not given)	-12	1	.	.	.
Cc1ccc(C(=O)N(Cc2nc(-c3ccc(C)cc3)no2)C(C)C)cc1	-1	3	17*	0	0
O=C(NCCNC(=O)c1ccccc1F)c1ccccn1	2	10	16*	0	-3
C[C@@H]1CN([C@@H](C)CO)C(=O)Cc2cc(NC(=O)Nc3cccc4ccccc34)ccc2O[C@@H]1CN(C)Cc1ccc2c(c1)OCO2	.	-4	-1	0	-4
Cc1ccc(S(=O)(=O)N/N=C/c2cc([N+](=O)[O-])ccc2O)cc1[N+](=O)[O-]	2	.	1	44*	0
COc1cccc2c1OCC/C2=N\NC(=O)COc1ccc(C)cc1	1	9	-5	1	2
COc1ccc(-c2onc(C)c2-c2ccc(C(=O)OC(C)C)o2)c(O)c1	12	74*	.	.	.
C[C@@H]1CCCCO[C@H](CN(C)Cc2ccc3c(c2)OCO3)[C@H](C)CN([C@@H](C)CO)C(=O)c2cc(NC(=O)NC3CCCCC3)ccc2O1	.	-5	-1	0	2

High-throughput results as filed in PubChem.
